Data from ChEMBL document CHEMBL1240469, “In vitro and in vivo studies on stilbene analogs as potential treatment agents for colon cancer” (Eur J Med Chem, 2010).
Calls of active or inactive are those of the source. The calls are words filed in the database; no cut-off is given here.

Experiments:
[1] = tested on: HT-29; experiment: Cytotoxicity against human HT-29 cells after 3 days by [3H]thymidine incorporation assay; type: functional, cell-based
Method in brief: (§1)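 Cells kept in DMEM with 10% FBS at 37 °C, 5% CO2, then plated at 20,000 cells/well. Exposed to a range of concentrations for 3 days at 37 °C, final DMSO 0.1% or less, with DMSO controls. IC50 reported.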

[2] = tested on: Caco-2; experiment: Cytotoxicity against human Caco-2 cells after 3 days by [3H]thymidine incorporation assay; type: functional, cell-based; method in brief: as §1
[3] = tested on: Serum; experiment: Drug level in SCID mouse serum at 10 mg/kg, ip by GC-MS analysis; type: ADME, organism-based; parameters: dose 10 mg/kg, route intraperitoneal; conditions: in vivo
Method in brief: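 Blood taken at autopsy from xenografted SCID mice after 3 weeks of daily i.p. dosing at 10 mg/kg. Serum (50 μL) was incubated with 1 M sodium acetate pH 5 for 60 min at 37 °C, extracted 3× with ethyl acetate, dried and redissolved. Analysed by GC-MS on a DB-5 column, with quantification against external-standard calibration curves at m/z 255, 298 or 270. Values given as mean ± std.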

[4] = tested on: HT-29; experiment: Up-regulation of p27 expression level in human HT-29 cells by immunohistochemistry analysis; type: functional, cell-based
Method in brief: (§2)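 Paraffin sections of xenograft tumors, 4 μm thick, incubated overnight with anti-PCNA (1:1000) or anti-p27 (1:50), then biotinylated secondary, avidin-biotin peroxidase and diaminobenzidine, with hematoxylin counterstain. Five random fields per slide were imaged at 400×. PCNA was reported as labeling index (positive cells/total ×100, averaged per tumor); p27 as integrated optical density averaged per tumor and per group; ± SE.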

[5] = tested on: HT-29; experiment: Induction of apoptosis in human HT-29 cells assessed as caspase3 activity; type: functional, cell-based
[6] = tested on: HT-29; experiment: Reduction of proliferating cell nuclear antigen level in human HT-29 cells by Western blotting; type: functional, cell-based
Method in brief: (§3)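 Xenograft tumors from treated SCID mice were homogenized in lysis buffer and pooled by group. Primary antibodies (PCNA or p27) were applied overnight at 4 °C, followed by HRP secondary for 1 h. Bands detected by chemiluminescence, with β-actin as loading control.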

[7] = tested on: HT-29; experiment: Reduction of proliferating cell nuclear antigen level in human HT-29 cells by immunohistochemistry analysis; type: functional, cell-based; method in brief: as §2
[8] = tested on: HT-29; experiment: Induction of apoptosis in human HT-29 cells assessed as PARP cleavage; type: functional, cell-based
[9] = tested on: HT-29; experiment: Up-regulation of p27 expression level in human HT-29 cells by Western blotting; type: functional, cell-based; method in brief: as §3
[10] = tested on: Mus musculus; experiment: Toxicity in SCID mouse assessed as effect on body weight at 10 mg/kg, ip qd for 3 weeks (reference value: 20.4 +/- 0.4 g); type: organism-based; parameters: dose 10 mg/kg, route intraperitoneal; conditions: in vivo, 504 h
[11] = tested on: HT-29; experiment: Antitumor activity against human HT-29 cells xenografted in SCID mouse assessed as reduction tumor volume at 10 mg/kg, ip qd for 3 weeks (reference value: 1087 +/- 138.9 mm'3); type: functional; conditions: route intraperitoneal
[12] = tested on: HT-29; experiment: Antitumor activity against human HT-29 cells xenografted in SCID mouse assessed as reduction tumor weight at 10 mg/kg, ip qd for 3 weeks (reference value: 0.72 +/- 0.1 g); type: functional; conditions: route intraperitoneal

SMILES | IC50 [1] | IC50 [2] | Drug uptake [3] | further results
COc1cc(/C=C/c2ccc(S)cc2)cc(OC)c1 | > 10 µM | > 10 µM |  | 
COc1ccc(/C=C\c2cc(O)cc(O)c2)cc1 | > 30 µM | > 30 µM |  | 
COC(=O)c1ccc(/C=C\c2cc(OC)cc(OC)c2)cc1 |  |  | 18.8 ng/mL | 
COc1ccc(/C=C/c2cc(OC)cc(OC)c2)cc1 [TRISMETHOXYRESVERATROL] | 16.1 µM | 12 µM | 69.9 ng/mL | Activity [4]: Active; Activity [5]: inactive; Activity [6]: Active; Activity [7]: Active; Activity [8]: inactive; Activity [9]: Active; Activity [10]: 19.5 g; Activity [11]: 590.3 mm3; Activity [12]: 0.57 g
COc1cc(/C=C\c2ccc(F)cc2)cc(OC)c1 | > 10 µM | > 10 µM |  | 
COc1cc(/C=C\c2ccc(N)cc2)cc(OC)c1 |  |  | 109.1 ng/mL | 
COc1cc(/C=C/c2ccc(N)cc2)cc(OC)c1 |  |  | 99 ng/mL | 
COc1cc(/C=C/c2ccc(F)cc2)cc(OC)c1 | > 10 µM | > 10 µM |  | 
COc1cc(O)cc(/C=C/c2ccc(O)cc2)c1 | 33.5 µM | 19.2 µM |  | 
COc1ccc(/C=C/c2cc(O)cc(O)c2)cc1 [RESVERATROL 4'-METHYL ETHER] | 24.5 µM | > 30 µM |  | 
COc1cc(/C=C/c2ccc(O)cc2)cc(OC)c1 [PTEROSTILBENE] | 23.8 µM | 14.5 µM |  | 
COc1ccc(/C=C\c2cc(OC)cc(OC)c2)cc1 [8Z-3,4',5-TRIMETHOXYSTILBENE] | 0.04 µM | 0.08 µM | 15.5 ng/mL | Activity [10]: 19.8 g; Activity [11]: 1023.6 mm3; Activity [12]: 0.61 g
COc1cc(/C=C/c2ccc(OC3OC(CO)C(O)C(O)C3O)cc2)cc(OC)c1 (stereo not drawn) | > 10 µM | > 10 µM |  | 
COC(=O)c1ccc(/C=C/c2cc(OC)cc(OC)c2)cc1 |  |  | 54.6 ng/mL | 
